Experimental findings from ChEMBL document CHEMBL1649117, “GRL-02031, a novel nonpeptidic protease inhibitor (PI) containing a stereochemically defined fused cyclopentanyltetrahydrofuran potent against multi-PI-resistant human immunodeficiency virus type 1 in vitro” (Antimicrob Agents Chemother, 2009) are described below.

Assay [1] has as its system Human immunodeficiency virus 1. The experiment in a line: Antiviral activity against HIV1 ERS104pre infected in human PHA-PBC assessed as inhibition of p24 Gag protein production by ELISA. Type of assay: functional, organism-based. The following applies: Human immunodeficiency virus 1, ERS104pre. The essentials:
(§1)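 Phytohemagglutinin-stimulated PBMs (10^6/ml) infected with 50 TCID50s of each primary isolate, cultured with or without drug in 10-fold serial dilutions. On day 7, supernatant p24 Gag was measured by automated chemiluminescent enzyme immunoassay. Triplicate.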
On the technique in general: In an ELISA, binding on a coated surface is turned into a signal by an enzyme label.

Assay [2] has as its system Human immunodeficiency virus 1. The experiment in a line: Ratio of EC50 for amprenavir to compound against HIV1 NL4-3 harboring M46I/I47V mutation in protease encoding region infected in human […] cells. Type of assay: functional.
Assay [3] has as its system Human immunodeficiency virus 1. The experiment in a line: Ratio of EC50 for nelfinavir to compound against HIV1 NL4-3 harboring D30N mutation in protease encoding region infected in human […] cells. Type of assay: functional.
In assay [4] the test system is Human immunodeficiency virus 1. The experiment in a line: Ratio of EC50 for saquinavir to compound against HIV1 NL4-3 harboring G48V mutation in protease encoding region infected in human […] cells. Type of assay: functional.
Assay [5] deals with Human immunodeficiency virus 1. The experiment in a line: Antiviral activity against HIV1 A harboring L10I/I15V/E35D/N37E/K45R/I54V/L63P/A71V/V82T/L90M/I93L/C95F in protease encoding region infected in human PHA-PBC assessed as inhibition of p24 Gag protein production by ELISA. It counts as functional, organism-based. To be noted: Human immunodeficiency virus 1, A. Summed up: as §1

The test system of assay [6] is Human immunodeficiency virus 1. The experiment in a line: Antiviral activity against HIV1 C harboring L10I/I15V/K20R/L24I/M36I/M46L/I54V/I62V/L63P/K70Q/V82A/L89M in protease encoding region infected in human PHA-PBC assessed as inhibition of p24 Gag protein production by ELISA. It counts as functional, organism-based. The following applies: Human immunodeficiency virus 1, C. The essentials: (§2)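 Phytohemagglutinin-stimulated PBMs (10^6/ml) infected with 50 TCID50s of each primary isolate, cultured with or without drug in 10-fold serial dilutions. On day 7, supernatant p24 Gag was measured by automated chemiluminescent enzyme immunoassay. […] Triplicate.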

For assay [7], the system named is Human immunodeficiency virus 1. Put plainly: Antiviral activity against HIV1 G harboring L10I/V11I/T12E/I15V/L19I/R41K/M46L/L63P/A71T/V82A/L90M in protease encoding region infected in human PHA-PBC assessed as inhibition of p24 Gag protein production by ELISA. It counts as functional, organism-based. To be noted: Human immunodeficiency virus 1, G. Summed up: as §2

In assay [8] the test system is Human immunodeficiency virus 1. Put plainly: Ratio of EC50 for HIV1 TM harboring L10I/K14R/R41K/M46L/I54V/L63P/A71V/V82A/L90M/I93L in protease encoding region to EC50 for HIV1 ERS104pre. It counts as functional. Summed up: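 PHA-stimulated PBMs (10^6/ml) infected with 50 TCID50s of primary HIV-1 isolate and cultured with 10-fold serial drug dilutions. Day 7 supernatant p24 Gag measured by chemiluminescent enzyme immunoassay. […] Triplicate. Ratio is resistant isolate EC50 over reference isolate EC50.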

Assay [9] relates to Human immunodeficiency virus 1. Put plainly: Ratio of EC50 for HIV1 C harboring L10I/I15V/K20R/L24I/M36I/M46L/I54V/I62V/L63P/K70Q/V82A/L89M in protease encoding region to EC50 for HIV1 ERS104pre. Type of assay: functional.
Assay [10] concerns Human immunodeficiency virus 1. The experiment in a line: Antiviral activity against HIV1 NL4-3 harboring L10I/G48V/I54V/L90M amino acid substitution in protease encoding region infected in human MT4 cells assessed as inhibition of p24 Gag protein production selected at 5 uM of saquinavir by ELISA. Type of assay: functional, organism-based. The following applies: Human immunodeficiency virus 1, NL4-3, MT4. The essentials:
(§3)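 HIV-1NL4-3 (500 TCID50s) was passaged in MT-4 cells, starting at 0.01–0.03 µM PI and raising the drug generally two- to threefold as virus propagated. Cell-free passage used day-7 supernatants. Variants were then tested in MT-4 cells (10^5/ml) with 100 TCID50s, with or without drug, at 37°C. Day-7 p24 Gag was read by chemiluminescent immunoassay; EC50 vs drug-free control; triplicate.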

Assay [11] concerns Human immunodeficiency virus 1. The experiment in a line: Antiviral activity against HIV1 NL4-3 harboring L10F/L24I/M46I/L63P/A71V/G73S/V82T amino acid substitution in protease encoding region infected in human MT4 cells assessed as inhibition of p24 Gag protein production selected at 5 uM of indinavir by ELISA. It counts as functional, organism-based. To be noted: Human immunodeficiency virus 1, NL4-3, MT4. Summed up: as §3

Assay [12] has as its system Human immunodeficiency virus 1. Put plainly: Antiviral activity against HIV1 NL4-3 harboring L10F/M46I/I54V/V82A amino acid substitution in protease encoding region infected in human MT4 cells assessed as inhibition of p24 Gag protein production selected at 1 uM of Lopinavir by ELISA. Type of assay: functional, organism-based. To be noted: Human immunodeficiency virus 1, NL4-3, MT4. The essentials: (§4)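 Cell-free passage used day-7 supernatants. Variants were then tested in MT-4 cells (10^5/ml) with 100 TCID50s, with or without drug, at 37°C. Day-7 p24 Gag was read by chemiluminescent immunoassay; EC50 vs drug-free control; triplicate.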

Assay [13] has as its system Human immunodeficiency virus 1. The experiment in a line: Antiviral activity against HIV1 NL4-3 harboring L23I/K43I/M46I/I50L/G51A/A71V amino acid substitution in protease encoding region infected in human MT4 cells assessed as inhibition of p24 Gag protein production selected at 1 uM of atazanavir by ELISA. Type of assay: functional, organism-based. The following applies: Human immunodeficiency virus 1, NL4-3, MT4. Summed up:
as §3

Assay [14] relates to Human immunodeficiency virus 1. The experiment in a line: Antiviral activity against HIV1 NL4-3 harboring L10F/L33F/M46I/I47V/Q58E/V82I/I84V/I85V amino acid substitution in protease encoding region infected in human MT4 cells assessed as inhibition of p24 Gag protein production selected at 5 uM of GRL-02031 by ELISA. It counts as functional, organism-based. The following applies: Human immunodeficiency virus 1, NL4-3, MT4. The essentials:
as §4

For assay [15], the system named is Human immunodeficiency virus 1. Put plainly: Ratio of EC50 for HIV1 NL4-3 harboring L10I/G48V/I54V/L90M amino acid substitution in protease encoding region to EC50 for HIV1 NL4-3. It counts as functional. Summed up:
(§5)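 MT-4 cells (10^5/ml) infected with 100 TCID50s of PI-selected HIV-1NL4-3 variants or the parental strain, with or without serial drug concentrations, at 37°C. Day 7 supernatant p24 Gag measured by chemiluminescent enzyme immunoassay. […] Triplicate. Ratio is variant EC50 over wild-type EC50.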

The subject of assay [16] is Human immunodeficiency virus 1. The experiment in a line: Ratio of EC50 for HIV1 NL4-3 harboring L10F/D30N/K45I/A71V/T74S amino acid substitution in protease encoding region to EC50 for HIV1 NL4-3. It counts as functional.
The test system of assay [17] is Human immunodeficiency virus 1. The experiment in a line: Ratio of EC50 for HIV1 NL4-3 harboring L10F/M46I/I54V/V82A amino acid substitution in protease encoding region to EC50 for HIV1 NL4-3. Type of assay: functional. The essentials:
as §5

In assay [18] the test system is Human immunodeficiency virus 1. The experiment in a line: Antiviral activity against HIV1 NL4-3 harboring M46I/I47V mutation in protease encoding region infected in human […] cells assessed as inhibition of p24 Gag protein production by ELISA. The following applies: Human immunodeficiency virus 1, NL4-3. Type of assay: functional, organism-based. Summed up:
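Protease PCR fragments (ApaI/SmaI) were cloned into pHIV-1NLSma, and virions were harvested from transfected 293T cells over 48 h. MT-4 target cells (10^5/ml) were infected with 100 TCID50s, with or without drug, at 37°C. Day-7 supernatant p24 Gag was read by chemiluminescent enzyme immunoassay.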

Assay [19] has as its system Human immunodeficiency virus 1. The experiment in a line: Ratio of EC50 for HIV1 NL4-3 harboring V82I/I85V mutation in protease encoding region infected in human […] cells to EC50 for HIV1 NL4-3 infected in human MT4 cells. Type of assay: functional.
For assay [20], the system named is Human immunodeficiency virus 1. Put plainly: Ratio of EC50 for amprenavir to compound against HIV1 NL4-3 harboring I47V mutation in protease encoding region infected in human […] cells. Type of assay: functional.

On to `COc1ccc(S(=O)(=O)N(C[C@@H]2CCC(=O)N2)C[C@@H](O)[C@H](Cc2ccccc2)NC(=O)O[C@@H]2C[C@@H]3CCO[C@@H]3C2)cc1`, for which the EC50 in assay [1] came to 27 nM; in assay [5], 14 nM; in [6] it was 27 nM; in assay [7] it was 28 nM; in [10], 140 nM; in assay [11] it was 47 nM. For the same compound, the EC50 in [12] was 38 nM; in assay [13], 33 nM; in assay [14], over 1000 nM; in assay [18], 73 nM. The “Ratio EC50” value in [2] was found to be 1.3; in [3], 5.6; in assay [4], 5.1; in assay [8], 1; in assay [9], 1; in assay [15] it was 6. The “Ratio EC50” value is given as 2 in [16], 2 in [17], 1.5 in [19] and 1.2 in [20].

On to `CC(C)(C)NC(=O)[C@@H]1C[C@@H]2CCCC[C@@H]2CN1C[C@@H](O)[C@H](Cc1ccccc1)NC(=O)[C@H](CC(N)=O)NC(=O)c1ccc2ccccc2n1`, for which the concentration giving a half-maximal response (EC50) in assay [1] is 9 nM; in assay [5] it was 100 nM; in assay [7] it was 27 nM; in assay [10], over 1000 nM; in assay [11], 22 nM; in [12] it was 33 nM. Further, the concentration giving a half-maximal response (EC50) in assay [13] worked out at 34 nM; in [14], 8 nM. Further, the “Ratio EC50” value in assay [8] is listed as 30; in assay [9], 4; in assay [15] it was over 125; in [16], 4; in assay [17] it was 4.

Regarding `CC(C)(C)NC(=O)[C@@H]1CN(Cc2cccnc2)CCN1C[C@@H](O)C[C@@H](Cc1ccccc1)C(=O)N[C@H]1c2ccccc2C[C@H]1O.O`, the EC50 is over 1000 nM in assay [5]; over 1000 nM in assay [6]; 340 nM in assay [7]; over 1000 nM in assay [10]; over 1000 nM in assay [11]; over 1000 nM in assay [12]. For the same compound, the half-maximal effective concentration (EC50) in assay [13] is 330 nM; in [14], 44 nM. Further, the “Ratio EC50” value in assay [8] is given as over 48; in assay [9], over 48; in assay [15], over 71; in assay [16], 19; in assay [17], over 71.

With `Cc1c(O)cccc1C(=O)N[C@@H](CSc1ccccc1)[C@H](O)CN1C[C@H]2CCCC[C@H]2C[C@H]1C(=O)NC(C)(C)C`, the EC50 in [1] was 16 nM; in assay [5], 330 nM; in assay [6], 360 nM; in [7], 230 nM; in assay [10], 320 nM; in assay [11], 650 nM. In addition, the EC50 in assay [12] was found to be 510 nM; in assay [13], 210 nM; in [14], 11 nM. Besides, the “Ratio EC50” value is reported as over 63 in assay [8]; 23 in assay [9]; 18 in assay [15]; over 56 in [16]; 28 in assay [17].

Turning to `CC(C)CN(C[C@@H](O)[C@H](Cc1ccccc1)NC(=O)O[C@H]1CCOC1)S(=O)(=O)c1ccc(N)cc1`, the EC50 came out at 160 nM in [5]; 220 nM in [6]; 230 nM in assay [7]; 210 nM in assay [10]; 260 nM in assay [11]; 320 nM in [12]. In addition, the 50% effective concentration (EC50) stood at 180 nM in assay [13] and 210 nM in [14]. In addition, the “Ratio EC50” value in [8] turned out to be 14; in [9], 9; in assay [15] it was 8; in assay [16] it was 3; in [17], 11.

The term EC50 denotes the midpoint of the concentration-response curve.
